{"source": "ChEMBL document CHEMBL3045665", "about": "“Synthesis and in vitro antiproliferative activity of novel (4-chloro- and 4-acyloxy-2-butynyl)thioquinolines” (2011)", "assay_type_in_all_cases": "functional", "key": {"[1]": {"tested_on": "P388", "assay": "Antiproliferative activity against Mus musculus (mouse) P388 cells after 72 hr", "details": "P388, 72 h, read-out: ID50 (the source's name)", "method_in_brief": "(§1)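 Leukemia cells were grown in suspension in opti-MEM with 2 mM glutamine, antibiotics and 5% FCS (37°C, 5% CO2) and seeded at 10^4 cells/well 24 h beforehand. They were exposed 72 h to 0.1–100 µg/ml (1 mg/ml stock in 10% DMSO). MTT was added for the final 3–4 h, followed by SDS/DMF lysis for 24 h and OD at 570 nm. ID50 is relative to untreated control; triplicates, 3–5 experiments.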"}, "[2]": {"tested_on": "T47D", "assay": "Antiproliferative activity against Homo sapiens (human) T47D cells after 72 hr", "details": "read-out: ID50 (the source's name)", "method_in_brief": "(§2)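 Cells in opti-MEM with 2 mM glutamine, streptomycin, penicillin and 5% FCS at 37°C and 5% CO2. Plated at 10^4 cells/well 24 h before treatment, then exposed 72 h to 0.1–100 µg/ml (1 mg/ml stock in 10% DMSO, diluted in medium). Cells fixed with cold 50% TCA, stained with 0.4% SRB, dye extracted in 10 mM Tris, OD 540 nm. ID50 versus untreated control. Triplicates, 3–5 experiments.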"}, "[3]": {"tested_on": "CCRF-CEM", "assay": "Antiproliferative activity against Homo sapiens (human) CCRF-CEM cells after 72 hr", "details": "read-out: ID50 (the source's name)", "method_in_brief": "as §1"}, "[4]": {"assay": "Antiproliferative activity against Homo sapiens (human) SW707 cells after 72 hr", "details": "SW707, 72 h, read-out: ID50 (the source's name)", "method_in_brief": "as §2"}, "[5]": {"tested_on": "B16", "assay": "Antiproliferative activity against Mus musculus (mouse) B16 cells after 72 hr", "details": "B16, 72 h, read-out: ID50 (the source's name)", "method_in_brief": "as §2"}}}
{"smiles": "ClCC#CCSc1cnc2ccccc2c1Cl", "values": [{"measurement": "IC50", "setting": "[1]", "value": 13.4, "unit": "µg/mL"}, {"measurement": "IC50", "setting": "[2]", "value": 3.2, "unit": "µg/mL"}, {"measurement": "IC50", "setting": "[3]", "value": 3.7, "unit": "µg/mL"}, {"measurement": "IC50", "setting": "[4]", "value": 3.3, "unit": "µg/mL"}, {"measurement": "IC50", "setting": "[5]", "value": 4, "unit": "µg/mL"}]}
{"smiles": "CSc1cnc2ccccc2c1SCC#CCCl", "values": [{"measurement": "IC50", "setting": "[1]", "value": 2.7, "unit": "µg/mL"}, {"measurement": "IC50", "setting": "[2]", "value": 3.9, "unit": "µg/mL"}, {"measurement": "IC50", "setting": "[3]", "value": 2.5, "unit": "µg/mL"}, {"measurement": "IC50", "setting": "[4]", "value": 3.7, "unit": "µg/mL"}, {"measurement": "IC50", "setting": "[5]", "value": 16.9, "unit": "µg/mL"}]}
{"smiles": "CSc1cnc2ccccc2c1[Se]CC#CCCl", "values": [{"measurement": "IC50", "setting": "[1]", "value": 0.4, "unit": "µg/mL"}, {"measurement": "IC50", "setting": "[2]", "value": 0.7, "unit": "µg/mL"}, {"measurement": "IC50", "setting": "[3]", "value": 1.7, "unit": "µg/mL"}, {"measurement": "IC50", "setting": "[4]", "value": 3.2, "unit": "µg/mL"}, {"measurement": "IC50", "setting": "[5]", "value": 3.5, "unit": "µg/mL"}]}
{"smiles": "C#CCSc1cnc2ccccc2c1SCC#CCCl", "values": [{"measurement": "IC50", "setting": "[1]", "value": 3, "unit": "µg/mL"}, {"measurement": "IC50", "setting": "[2]", "value": 5.8, "unit": "µg/mL"}, {"measurement": "IC50", "setting": "[3]", "value": 2.9, "unit": "µg/mL"}, {"measurement": "IC50", "setting": "[4]", "value": 12.9, "unit": "µg/mL"}, {"measurement": "IC50", "setting": "[5]", "value": 52.8, "unit": "µg/mL"}]}
{"smiles": "C#CCSc1cnc2ccccc2c1[Se]CC#CCCl", "values": [{"measurement": "IC50", "setting": "[1]", "value": 0.8, "unit": "µg/mL"}, {"measurement": "IC50", "setting": "[2]", "value": 0.4, "unit": "µg/mL"}, {"measurement": "IC50", "setting": "[3]", "value": 1.8, "unit": "µg/mL"}, {"measurement": "IC50", "setting": "[4]", "value": 3.2, "unit": "µg/mL"}, {"measurement": "IC50", "setting": "[5]", "value": 7.1, "unit": "µg/mL"}]}
{"smiles": "OCC#CCSc1cnc2ccccc2c1SCC#CCCl", "values": [{"measurement": "IC50", "setting": "[1]", "value": 5.1, "unit": "µg/mL"}, {"measurement": "IC50", "setting": "[2]", "value": 5.3, "unit": "µg/mL"}, {"measurement": "IC50", "setting": "[3]", "value": 3.3, "unit": "µg/mL"}, {"measurement": "IC50", "setting": "[4]", "value": 19.8, "unit": "µg/mL"}, {"measurement": "IC50", "setting": "[5]", "value": 43.4, "unit": "µg/mL"}]}
{"smiles": "OCC#CCSc1cnc2ccccc2c1[Se]CC#CCCl", "values": [{"measurement": "IC50", "setting": "[1]", "value": 2, "unit": "µg/mL"}, {"measurement": "IC50", "setting": "[2]", "value": 1.7, "unit": "µg/mL"}, {"measurement": "IC50", "setting": "[3]", "value": 2.6, "unit": "µg/mL"}, {"measurement": "IC50", "setting": "[4]", "value": 3.3, "unit": "µg/mL"}, {"measurement": "IC50", "setting": "[5]", "value": 3.8, "unit": "µg/mL"}]}
{"smiles": "O=C(O)c1ccccc1C(=O)OCC#CCSc1cnc2ccccc2c1Cl", "values": [{"measurement": "IC50", "setting": "[5]", "value": 53.8, "unit": "µg/mL"}]}
{"smiles": "O=C(/C=C/c1ccccc1)OCC#CCSc1cnc2ccccc2c1Cl", "values": [{"measurement": "IC50", "setting": "[1]", "value": 32.8, "unit": "µg/mL"}, {"measurement": "IC50", "setting": "[2]", "value": 22.8, "unit": "µg/mL"}, {"measurement": "IC50", "setting": "[3]", "value": 15.4, "unit": "µg/mL"}, {"measurement": "IC50", "setting": "[4]", "value": 48.8, "unit": "µg/mL"}, {"measurement": "IC50", "setting": "[5]", "value": 11.4, "unit": "µg/mL"}]}
{"smiles": "CSc1cnc2ccccc2c1SCC#CCOC(=O)c1ccccc1C(=O)O", "values": [{"measurement": "IC50", "setting": "[1]", "value": 35, "unit": "µg/mL"}, {"measurement": "IC50", "setting": "[2]", "value": 36.1, "unit": "µg/mL"}, {"measurement": "IC50", "setting": "[3]", "value": 14.5, "unit": "µg/mL"}, {"measurement": "IC50", "setting": "[4]", "value": 28.1, "unit": "µg/mL"}, {"measurement": "IC50", "setting": "[5]", "value": 18.1, "unit": "µg/mL"}]}
{"smiles": "CSc1cnc2ccccc2c1[Se]CC#CCOC(=O)c1ccccc1C(=O)O", "values": [{"measurement": "IC50", "setting": "[1]", "value": 19.1, "unit": "µg/mL"}, {"measurement": "IC50", "setting": "[2]", "value": 3.2, "unit": "µg/mL"}, {"measurement": "IC50", "setting": "[3]", "value": 4, "unit": "µg/mL"}, {"measurement": "IC50", "setting": "[4]", "value": 3.7, "unit": "µg/mL"}, {"measurement": "IC50", "setting": "[5]", "value": 3.1, "unit": "µg/mL"}]}
{"smiles": "CSc1cnc2ccccc2c1SCC#CCOC(=O)c1ccccc1", "values": [{"measurement": "IC50", "setting": "[3]", "value": 22.2, "unit": "µg/mL"}, {"measurement": "IC50", "setting": "[5]", "value": 17.8, "unit": "µg/mL"}]}
{"smiles": "CSc1cnc2ccccc2c1[Se]CC#CCOC(=O)c1ccccc1", "values": [{"measurement": "IC50", "setting": "[1]", "value": 3.5, "unit": "µg/mL"}, {"measurement": "IC50", "setting": "[2]", "value": 2.2, "unit": "µg/mL"}, {"measurement": "IC50", "setting": "[3]", "value": 1.9, "unit": "µg/mL"}, {"measurement": "IC50", "setting": "[4]", "value": 3.6, "unit": "µg/mL"}, {"measurement": "IC50", "setting": "[5]", "value": 2.1, "unit": "µg/mL"}]}
{"smiles": "CCOC(=O)OCC#CCSc1c(SC)cnc2ccccc12", "values": [{"measurement": "IC50", "setting": "[1]", "value": 34.7, "unit": "µg/mL"}, {"measurement": "IC50", "setting": "[2]", "value": 34.2, "unit": "µg/mL"}, {"measurement": "IC50", "setting": "[3]", "value": 13.2, "unit": "µg/mL"}, {"measurement": "IC50", "setting": "[4]", "value": 33.1, "unit": "µg/mL"}, {"measurement": "IC50", "setting": "[5]", "value": 5.5, "unit": "µg/mL"}]}
{"smiles": "CSc1cnc2ccccc2c1SCC#CCOC(=O)/C=C/c1ccccc1", "values": [{"measurement": "IC50", "setting": "[2]", "value": 71.9, "unit": "µg/mL"}, {"measurement": "IC50", "setting": "[3]", "value": 18.1, "unit": "µg/mL"}, {"measurement": "IC50", "setting": "[4]", "value": 66.6, "unit": "µg/mL"}, {"measurement": "IC50", "setting": "[5]", "value": 9.4, "unit": "µg/mL"}]}
{"smiles": "CSc1cnc2ccccc2c1[Se]CC#CCOC(=O)/C=C/c1ccccc1", "values": [{"measurement": "IC50", "setting": "[1]", "value": 43.9, "unit": "µg/mL"}, {"measurement": "IC50", "setting": "[2]", "value": 4.3, "unit": "µg/mL"}, {"measurement": "IC50", "setting": "[3]", "value": 17.8, "unit": "µg/mL"}, {"measurement": "IC50", "setting": "[4]", "value": 4.7, "unit": "µg/mL"}, {"measurement": "IC50", "setting": "[5]", "value": 3.1, "unit": "µg/mL"}]}
{"smiles": "C#CCSc1cnc2ccccc2c1SCC#CCOC(=O)/C=C/c1ccccc1", "values": [{"measurement": "IC50", "setting": "[3]", "value": 50.9, "unit": "µg/mL"}, {"measurement": "IC50", "setting": "[5]", "value": 14.7, "unit": "µg/mL"}]}
